GASC-1 inh: inhibitors of GASC-1 histone demethylase, primary screen, biochemical, fluorescence, DELFIA europium. Lysine-specific demethylase 4C (Homo sapiens), Q9H3R0. GST-JMJD2C(1-420) H3K9me3 demethylation. inhibition, % at 2.35 µM. hit rate 0.069% among 330,000;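 active = more than half of a compound's replicate wells show inhibition beyond 50%, single wells judged on their own value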;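 also: signal counts dimethyl H3K9 product captured on neutravidin plate; 0% = median of DMSO wells and 100% = 0.3 times that DMSO median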
ADAM10 inh: human ADAM10 inhibitors, primary screen, biochemical, QFRET, HTS; Disintegrin and metalloproteinase domain-containing protein 10 (Homo sapiens), O14672; recombinant ADAM10, EDANS/DABCYL FRET peptide cleavage, 3 h; inhibition, % at 7 µM; AID 720582, 2013; hit rate 0.62% among 370,000;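 active = inhibition above a per-campaign cutoff equal to the mean of compounds falling between control-based bounds plus 3 SD, cut at about 20% in these data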;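 also: 0% = DMSO wells while the 100% control is not disclosed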
Target sequence (O14672 214-748 limits assumed): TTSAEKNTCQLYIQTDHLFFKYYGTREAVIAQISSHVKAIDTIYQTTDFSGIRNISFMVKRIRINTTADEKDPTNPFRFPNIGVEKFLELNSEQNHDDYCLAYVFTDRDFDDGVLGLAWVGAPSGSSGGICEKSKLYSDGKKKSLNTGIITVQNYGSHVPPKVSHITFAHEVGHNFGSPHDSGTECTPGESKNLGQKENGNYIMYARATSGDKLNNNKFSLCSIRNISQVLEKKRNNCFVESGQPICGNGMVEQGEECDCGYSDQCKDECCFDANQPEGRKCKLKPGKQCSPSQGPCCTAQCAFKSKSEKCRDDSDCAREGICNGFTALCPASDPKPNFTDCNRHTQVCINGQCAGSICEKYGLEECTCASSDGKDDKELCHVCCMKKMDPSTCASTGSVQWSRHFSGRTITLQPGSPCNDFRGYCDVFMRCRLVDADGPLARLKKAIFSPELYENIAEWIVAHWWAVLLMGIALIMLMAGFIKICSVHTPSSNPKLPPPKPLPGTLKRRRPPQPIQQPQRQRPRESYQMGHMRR
NR2E3 ag-1: NR2E3 agonists in two-hybrid cells, primary screen, cell-based, luminescence, CHO-S, Gal4-NCOR/VP16-NR2E3; inhibition of corepressor binding, % at 3.98 µM; hit rate 0.35% among 360,000; luciferase; AID 602229, 2012; Photoreceptor-specific nuclear receptor (Homo sapiens), Q9Y5X4;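 active = inhibition above the mean of all tested compounds plus 3 SD, cut at about 70% in these data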;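 also: 0% = DMSO with NR2E3 transfected cells and 100% = cells lacking NR2E3 construct; higher means lower luciferase signal from less NR2E3 corepressor binding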
NR2E3 ag-2: inhibitors of NR2E3-RetCOR corepressor binding, primary screen, NR2E3 agonist project, biochemical, TR-FRET, GST-NR2E3, biotin-RetCOR. Photoreceptor-specific nuclear receptor (Homo sapiens), Q9Y5X4. 1536-well. inhibition of corepressor binding, % at 4.78 µM. hit rate 0.12% among 320,000. AID 2300, 2010;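 active = percent inhibition above the cutoff of mean plus 3 SD of all tested compounds, set per screening campaign, cut at about 20% in these data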;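 also: 0% = DMSO wells and 100% = biotin wells as full block of FRET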
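system = GST-tagged NR2E3 plus biotinylated RetCOR corepressor | input = 1.35 nM GST-NR2E3 | also added = 7 nM biotin-RetCOR | schedule = 5 h incubation at 4 °C | measured by = TR-FRET with europium anti-GST and streptavidin-D2, 340 nm excitation | read-out = percent loss of FRET ratio relative to control wells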
ADAM17 inh: ADAM17 inhibitors, primary screen, biochemical, QFRET; recombinant ADAM17, EDANS/DABCYL FRET peptide cleavage; inhibition, % at 6.95 µM; hit rate 0.83% among 370,000; AID 720648, 2013;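 active = inhibition above the mean of compounds lying between control limits plus 3 SD, set per campaign, cut at about 8.5% in these data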;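 also: 0% = DMSO-only wells as the low control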
proKLK7 act: proKLK7 zymogen activators, primary screen, biochemical, fluorescence intensity; Kallikrein-7 (Homo sapiens), P49862; purified proKLK7, EDANS-DABCYL substrate fluorescence; 100% is mature enzyme control, 0% vehicle; activation, % at 7 µM; hit rate 0.9% among 370,000; AID 652039, 2013;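 active = activation above the mean of all tested compounds plus 3 SD, computed per campaign excluding outliers beyond control limits, cut at about 13% in these data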
KLK7 act conf: proKLK7 zymogen activators, confirmation, biochemical, fluorescence intensity, triplicate; shares compounds with proKLK7 act; purified proKLK7, EDANS-DABCYL substrate fluorescence; scaled: vehicle 0, mature enzyme 100; activation, % at 7 µM; hit rate 68% among 3,200; AID 686949, 2013;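 active = activation, as change over the incubation, above the mean of all tested compounds plus 3 SD, cut at about 13% in these data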
EDANS-DABCYL int: EDANS-DABCYL substrate optical interference, artefact control for kallikrein-7 zymogen activator project, biochemical, fluorescence intensity, high throughput. hit rate 80% among 3,200. activation, % at 7 µM. shares compounds with proKLK7 act. no enzyme, 4 h; solvent 0%, active enzyme control 100%;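 active = activation above the all-compound mean plus 3 SD, ignoring values outside control-based bounds, cut at about 4.8% in these data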;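 also: value is the 4 h activation minus the activation read at time zero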
The depositor's hits bear a star; i = inactive; x = not tested or not shown. In the library only some 2.5% were active in any assay of this set; here they are far more common.

SMILES	GASC-1 inh	ADAM10 inh	NR2E3 ag-1	NR2E3 ag-2	ADAM17 inh	proKLK7 act	KLK7 act conf	EDANS-DABCYL int
O=C1c2ccccc2CN1CCSC(=S)N1CCOCC1	1	-3	-95	1	0	0	x	x
COc1ccc(C(=O)Nc2ccc(NC(=O)c3cnccn3)cn2)cc1	6	7	-18	1	0	0	x	x
CCc1nnc(NC(=O)CCC(=O)NC2CCCCCC2)s1	13	-4	10	-3	-3	0	x	x
COCCCn1c(CCC(=O)O)ccc1-c1cccs1	8	i	-10	0	-199	13*	7	8.7*
CC(C)NC(=O)Nc1ccc2c(c1)C(=O)N([C@H](C)CO)C[C@H](C)[C@@H](CN(C)S(=O)(=O)c1cn(C)cn1)O2	0	-2	-12	x	6	0	x	x
O=C(NCCc1c[nH]c2ccccc12)OCc1cn(Cc2cc(F)cc(F)c2)nn1	x	1	x	x	-1	0	x	x
COc1ccc(OC)c2c(N3CC(C)OC(C)C3)cc(C(F)(F)F)nc12 (stereo not drawn)	1	-143	1	0	-25	15*	13*	12*
CC(=O)c1ccc(-c2ccc(C(=O)NC3CC(C)(C)NC(C)(C)C3)o2)cc1	-7	i	-20	3	i	34*	18*	24*
C[C@H]1[C@@H](NC(=O)c2ccc(C(F)(F)F)cc2)CC[C@@]23CCCN2C(=O)CCC[C@@H]13	x	0	x	x	1	x	x	x
Cc1cc(=O)[nH]c(SCc2cccc3cccnc23)n1	-1	1	35	-1	-3	0	x	x
C=CCC[C@H](Cc1ccc(F)cc1)C(=O)OC[C@@H](C)NC(=O)[C@@H](CC=C)CC(=O)N[C@H](CO)Cc1ccccc1	x	9	18	x	3	0	x	x
CCOC(=O)N1CCN(S(=O)(=O)c2ccc(C(=O)Nc3sc4c(c3C(N)=O)CC(C)(C)NC4(C)C)cc2)CC1	-4	-28	-28	-1	1	57*	-33	-5
NC(=O)NCCCC(=O)NCC(c1ccccc1Cl)c1c[nH]c2ccccc12 (stereo not drawn)	-21	-10	-4	0	0	0	x	x
COc1cc(NCC2COc3c(ccc(OC)c3OC)C2=O)c([N+](=O)[O-])cc1OC (stereo not drawn)	x	-14	-16	x	-7	0	x	x
O=C1c2ccccc2NC(c2ccc(O)cc2)N1Cc1ccco1 (stereo not drawn)	-1	i	1	-4	-236	24*	9	7.1*
CCc1cc2c(COC(=O)c3cc(S(=O)(=O)N4CCOCC4)ccc3F)cc(=O)oc2cc1O	-12	i	-11	-1	-199	113*	446*	456*
Cc1cccc(C(CC(=O)N2CCCCC2)c2ccccc2)c1O (stereo not drawn)	19	-2	-4	-1	2	-1	x	x
CC1=Nc2ccc(C)c3nc(C)cc(c23)N1c1ccc(C)cc1	4	i	-19	1	-168	70*	2	0
O=C1Nc2ccc(S(=O)(=O)NCC3CCCO3)c3cccc1c23 (stereo not drawn)	-6	i	-9	-3	-386	48*	66*	74*
NC(=O)c1nsc(C(=O)N(c2ccccc2)C(C(=O)NC2CCCCC2)c2ccc(O)cc2)c1N (stereo not drawn)	65	-127	13	1	-29	13*	5	31*
CC(=O)N1CCc2cc([N+](=O)[O-])ccc21	x	-6	5	x	1	0	x	x
CCC(C(=O)Nc1ccccc1N1CCCC1)c1cccc(C)c1 (stereo not drawn)	x	6	x	x	1	0	x	x
CCOC(=O)c1c2ccc(OCC(=O)N/N=C/c3ccc(C)cc3)cc2n2ccccc12	39	-41	2	-2	-13	-3	x	x
CN(C)CCCN(C(=O)c1ccc([N+](=O)[O-])o1)c1nc2cc3c(cc2s1)OCO3	-2	6	-7	2	-7	1	x	x
Cc1c2cccn2cc[n+]1C	1	-408	-6	2	-126	18*	32*	27*
SMILES	GASC-1 inh	ADAM10 inh	NR2E3 ag-1	NR2E3 ag-2	ADAM17 inh	proKLK7 act	KLK7 act conf	EDANS-DABCYL int
COc1ccc(C(=O)Nc2ccccc2)cc1NC(=O)c1cccs1	0	7	-3	x	-2	0	x	x
CN(C)CCNc1oc(-c2cccc(Cl)c2)nc1C#N	3	-497	-13	-2	-108	59*	31*	34*
Cc1ccc2[nH]c3c(c2c1)SC(C)(C)CC3=O	-4	-95	-20	-1	-37	15*	13*	16*
CNc1cncc(-c2cc(OC)c(OC)c(OC)c2)n1	x	i	-9	x	i	25*	16*	22*
Cc1cc(N2CCN(C)CC2)nc2ccc(NC(=S)N3CCN(c4ccc(Cl)cc4)CC3)cc12	3	-435	-21	5	-189	15*	2	3
CCOC(=O)CC(=O)CSc1nc(C)cc(C)c1C#N	-4	-71	9	-1	-22	41*	61*	74*
CCOc1ccccc1NC(=O)c1cc(S(=O)(=O)NCc2ccco2)ccc1F	0	2	-24	3	0	1	x	x
COc1cc2[nH]c(C(=O)NCc3ccccc3)cc2c(OC)c1OC	-1	-95	-12	-2	-40	6	x	x
Cc1cc(=O)oc2c(CN3CCCCC3)c(O)ccc12	x	i	-17	x	i	118*	71*	73*
Nc1c(C(=O)NCCN2CCOCC2)c2nc3ccccc3nc2n1-c1cccc(F)c1	-12	i	3	5	i	30*	-71	-73
Cc1c(-c2cccc(NC(=O)c3ccco3)c2)nc2ncccn12	-16	i	-9	3	i	91*	69*	81*
COc1cc2c(cc1OC)C(CSc1ccccc1C(=O)O)=NC(C)(C)C2	-16	-107	-6	0	-37	14*	6	5.2*

Bioassay records as filed in PubChem.
